Active and inactive are the calls of the source. The rule behind the calls is not given here.
What was measured:
Vibrio harveyi [1] = assay: Toxicity in Vibrio harveyi ATCC BAA-1118 assessed as effect on cell viability after 1.5 hrs by bioluminescence assay; format: organism-based
In short: (§1)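 V. harveyi BB886 QS reporter was exposed to furanones at various concentrations in the bioluminescence assay. Viable cells were counted as CFU after treatment.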

Pseudomonas aeruginosa [2] = assay: Antibacterial activity against Pseudomonas aeruginosa PAO1 assessed as viability of persister cells at 2 ug/mL after 2 hrs
Vibrio harveyi [3] = assay: Inhibition of AHL-mediated quorum sensing in Vibrio harveyi ATCC BAA-1118 at 0.5 ug/mL after 1.5 hrs by bioluminescence assay relative to control
In short: (§2)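 V. harveyi BB886 reporter, which emits light in response to extracellular AHL, was incubated with or without furanone at various concentrations (Surette method, modified). Bioluminescence was normalized to viable CFU to give relative bioluminescence versus untreated.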

Pseudomonas aeruginosa [4] = assay: Potentiation of ciprofloxacin-induced antibacterial activity against Pseudomonas aeruginosa PAO1 assessed as persister cells at 2 ug/mL after 3.5 hrs; format: functional, organism-based
In short: (§3)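 Isolated PAO1 persisters were given furanone at 2 µg/mL for 2 h. A portion of each sample then received 200 µg/mL ciprofloxacin for 3.5 h. Surviving persisters were counted as CFU.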

Pseudomonas aeruginosa [5] = assay: Antibacterial activity against Pseudomonas aeruginosa PAO1 assessed as viability of persister cells at 2 ug/mL after 2 hrs; format: functional
In short: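 Persisters isolated from P. aeruginosa PAO1 per an earlier protocol, exposed to furanone for 2 h. Viability was counted as CFU by plating on LB agar immediately after treatment.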

Vibrio harveyi [6] = assay: Inhibition of AHL-mediated quorum sensing in Vibrio harveyi ATCC BAA-1118 after 1.5 hrs by bioluminescence assay; in short: as §2
Pseudomonas aeruginosa [7] = assay: Potentiation of ciprofloxacin-induced antibacterial activity against Pseudomonas aeruginosa PAO1 assessed as sensitive persister cells at 2 ug/mL after 3.5 hrs; format: functional; in short: as §3
Vibrio harveyi [8] = assay: Toxicity in Vibrio harveyi ATCC BAA-1118 assessed as effect on cell viability up to 60 ug/mL after 1.5 hrs by bioluminescence assay; format: organism-based; in short: as §1
Vibrio harveyi [9] = assay: Inhibition of AHL-mediated quorum sensing in Vibrio harveyi ATCC BAA-1118 up to 60 ug/mL after 1.5 hrs by bioluminescence assay; in short: as §2
Vibrio harveyi [10] = assay: Inhibition of AHL-mediated quorum sensing in Vibrio harveyi ATCC BAA-1118 at 10 ug/mL after 1.5 hrs by bioluminescence assay relative to control; in short: as §2
Vibrio harveyi [11] = assay: Inhibition of AHL-mediated quorum sensing in Vibrio harveyi ATCC BAA-1118 at 30 ug/mL after 1.5 hrs by bioluminescence assay; in short: as §2
Vibrio harveyi [12] = assay: Toxicity in Vibrio harveyi ATCC BAA-1118 assessed as effect on cell viability at 30 ug/mL after 1.5 hrs by bioluminescence assay; format: organism-based; in short: as §1
Vibrio harveyi [13] = assay: Toxicity in Vibrio harveyi ATCC BAA-1118 assessed as effect on cell viability up to 10 ug/mL after 1.5 hrs by bioluminescence assay; format: organism-based; in short: as §1
Pseudomonas aeruginosa [14] = assay: Antibacterial activity against Pseudomonas aeruginosa PAO1 assessed as viability of persister cells at 200 ug/mL after 3.5 hrs; format: functional, organism-based; in short: as §3

inhibition (Vibrio harveyi [6]) | SMILES | Activity (Vibrio harveyi [1]) | Activity (Pseudomonas aeruginosa [2]) | Activity (Pseudomonas aeruginosa [5]) | also measured
inactive | CC1=CC(=O)OC1=O | Non-toxic | inactive |  | 
Dose-dependent effect | CC1=CC(=C(Br)Br)OC1=O |  |  | inactive | inhibition (Vibrio harveyi [10]): 100%; Activity (Pseudomonas aeruginosa [4]): Active; inhibition (Vibrio harveyi [11]): Active; Activity (Vibrio harveyi [12]): Toxic; Activity (Vibrio harveyi [13]): Non-toxic

Further lines, the compound ahead of its results:

SMILES | inhibition (Vibrio harveyi [6]) | Activity (Vibrio harveyi [1]) | Activity (Pseudomonas aeruginosa [2]) | Activity (Pseudomonas aeruginosa [5]) | also measured
O=C1OC(=C(Br)Br)C=C1C(Br)Br |  | Non-toxic | Active |  | inhibition (Vibrio harveyi [3]): 55.9%
O=C1OC(=C(Br)Br)C=C1CBr |  | Non-toxic |  | inactive | Activity (Pseudomonas aeruginosa [4]): Active; inhibition (Vibrio harveyi [3]): 91.2%
O=C1O/C(=C\Br)C(Br)=C1CBr | Active | Non-toxic | Active |  | 
CC1=C(Br)C(C(Br)Br)OC1=O (stereo unspecified) | inactive | Non-toxic |  | 64.6% | Activity (Pseudomonas aeruginosa [7]): 99.99%
COC1=CC(=O)OC1 |  |  | inactive |  | Activity (Vibrio harveyi [8]): Non-toxic; inhibition (Vibrio harveyi [9]): inactive
CC1=C(Br)C(Br)(C(Br)Br)OC1=O (stereo unspecified) | inactive | Non-toxic | Active |  | 
O=C(O)c1cn(C2CC2)c2cc(N3CCNCC3)c(F)cc2c1=O |  |  |  |  | Activity (Pseudomonas aeruginosa [14]): inactive
